Source: ChEMBL document CHEMBL3046507, “Synthesis and herbicidal activities of novel 3-N-substituted amino-6-methyl-4-(3-trifluoromethylphenyl)pyridazine derivatives” (2008)

Columns and labels:
[1] = tested on: Digitaria; assay: Herbicidal activity against Digitaria adscendens assessed as inhibition of fresh plant weight at 750 g/ha using preemergence protocol measured after 24 days under green house conditions; settings: in Digitaria adscendens, pre-emergence
[2] = tested on: Amaranthus retroflexus; assay: Herbicidal activity against Amaranthus retroflexus assessed as inhibition of fresh plant weight at 750 g/ha using preemergence protocol measured after 24 days under green house conditions; settings: pre-emergence
[3] = tested on: Amaranthus retroflexus; assay: Herbicidal activity against Amaranthus retroflexus assessed as inhibition of fresh plant weight at 150 g/ha using postemergence protocol measured after 24 days under green house conditions; settings: post-emergence
[4] = tested on: Echinochloa crus-galli; assay: Herbicidal activity against Echinochloa crus-galli (barnyard grass) assessed as inhibition of fresh plant weight at 750 g/ha using postemergence protocol measured after 24 days under green house conditions; settings: post-emergence
[5] = tested on: Amaranthus retroflexus; assay: Herbicidal activity against Amaranthus retroflexus assessed as inhibition of fresh plant weight at 75 g/ha using postemergence protocol measured after 24 days under green house conditions; settings: post-emergence
[6] = tested on: Spirodela polyrhiza; assay: Inhibition of chlorophyll in Spirodela polyrhiza fronds at 10 ug/mL using light intensity of 45 uE/m2/s measured after 7 days; type: functional; settings: 168 h
Summary of the method: (§1)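 Giant duckweed assay. Compound in DMF dropped onto filter paper, solvent evaporated 15 min, paper placed in flask with 15 mL fresh medium and shaken >10 min. 10 fronds inoculated per flask and grown 7 days at 23-26 °C, 16 h light/8 h dark, ca. 45 µE m^-2 s^-1. DMF plus medium served as control. Chl extracted in 96% ethanol overnight at 4 °C; OD read at 665 and 649 nm; content expressed as percent of control.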

[7] = tested on: Brassica rapa subsp. oleifera; assay: Herbicidal activity against Brassica rapa subsp. oleifera assessed as inhibition of fresh plant weight at 75 g/ha using postemergence protocol measured after 24 days under green house conditions; settings: post-emergence
[8] = tested on: Brassica rapa subsp. oleifera; assay: Herbicidal activity against Brassica rapa subsp. oleifera assessed as inhibition of fresh plant weight at 300 g/ha using postemergence protocol measured after 24 days under green house conditions; settings: post-emergence
[9] = tested on: Brassica rapa subsp. oleifera; assay: Herbicidal activity against Brassica rapa subsp. oleifera assessed as inhibition of fresh plant weight at 750 g/ha using postemergence protocol measured after 24 days under green house conditions; settings: post-emergence
[10] = tested on: Brassica rapa subsp. oleifera; assay: Herbicidal activity against Brassica rapa subsp. oleifera assessed as inhibition of fresh plant weight at 150 g/ha using postemergence protocol measured after 24 days under green house conditions; settings: post-emergence
[11] = tested on: Spirodela polyrhiza; assay: Inhibition of chlorophyll in Spirodela polyrhiza fronds at 1 ug/mL using light intensity of 45 uE/m2/s measured after 7 days; type: functional; settings: 168 h
Summary of the method: as §1

[12] = tested on: Brassica rapa subsp. oleifera; assay: Herbicidal activity against Brassica rapa subsp. oleifera assessed as inhibition of fresh plant weight at 600 g/ha using postemergence protocol measured after 24 days under green house conditions; settings: post-emergence
[13] = tested on: Brassica rapa subsp. oleifera; assay: Herbicidal activity against Brassica rapa subsp. oleifera assessed as inhibition of fresh plant weight at 750 g/ha using preemergence protocol measured after 24 days under green house conditions; settings: pre-emergence
[14] = tested on: Echinochloa crus-galli; assay: Herbicidal activity against Echinochloa crus-galli (barnyard grass) assessed as inhibition of fresh plant weight at 750 g/ha using preemergence protocol measured after 24 days under green house conditions; settings: pre-emergence
[15] = tested on: Amaranthus retroflexus; assay: Herbicidal activity against Amaranthus retroflexus assessed as inhibition of fresh plant weight at 750 g/ha using postemergence protocol measured after 24 days under green house conditions; settings: post-emergence
[16] = tested on: Amaranthus retroflexus; assay: Herbicidal activity against Amaranthus retroflexus assessed as inhibition of fresh plant weight at 300 g/ha using postemergence protocol measured after 24 days under green house conditions; settings: post-emergence
[17] = tested on: Amaranthus retroflexus; assay: Herbicidal activity against Amaranthus retroflexus assessed as inhibition of fresh plant weight at 600 g/ha using postemergence protocol measured after 24 days under green house conditions; settings: post-emergence
[18] = tested on: Digitaria; assay: Herbicidal activity against Digitaria adscendens assessed as inhibition of fresh plant weight at 750 g/ha using postemergence protocol measured after 24 days under green house conditions; settings: in Digitaria adscendens, post-emergence
[19] = tested on: Digitaria; assay: Herbicidal activity against Digitaria adscendens assessed as inhibition of fresh plant weight at 600 g/ha using postemergence protocol […] under green house conditions; type: functional; settings: in Digitaria adscendens, post-emergence
Summary of the method: (§2)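 Weed seedlings at one-leaf-and-one-stem stage sprayed post-emergence with test solution at 750, 600, 300, 150 or 75 g/ha. Aboveground fresh weight determined 24 days after treatment; percent inhibition calculated relative to controls. Two replicates per treatment.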

[20] = tested on: Brassica rapa subsp. oleifera; assay: Herbicidal activity against Brassica rapa subsp. oleifera assessed as inhibition of fresh plant weight at 600 g/ha using preemergence protocol measured […] under green house conditions; type: functional; settings: pre-emergence
Summary of the method: (§3)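 Pre-emergence treatment. Aboveground fresh weight measured 24 days later; percent inhibition calculated against controls. Two replicates per treatment.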

[21] = tested on: Amaranthus retroflexus; assay: Herbicidal activity against Amaranthus retroflexus assessed as inhibition of fresh plant weight at 600 g/ha using preemergence protocol measured […] under green house conditions; type: functional; settings: pre-emergence
Summary of the method: as §3

[22] = tested on: Echinochloa crus-galli; assay: Herbicidal activity against Echinochloa crus-galli (barnyard grass) assessed as inhibition of fresh plant weight at 600 g/ha using postemergence protocol measured […] under green house conditions; type: functional; settings: post-emergence
Summary of the method: as §2

[23] = tested on: Digitaria; assay: Herbicidal activity against Digitaria adscendens assessed as inhibition of fresh plant weight at 600 g/ha using preemergence protocol […] under green house conditions; type: functional; settings: in Digitaria adscendens, pre-emergence
Summary of the method: as §3

[24] = tested on: Echinochloa crus-galli; assay: Herbicidal activity against Echinochloa crus-galli (barnyard grass) assessed as inhibition of fresh plant weight at 600 g/ha using preemergence protocol […] under green house conditions; type: functional; settings: pre-emergence
Summary of the method: as §3

`Cc1cc(-c2cccc(C(F)(F)F)c2)c(Nc2ccc(Cl)cc2)nn1` gave an inhibition at 750 g/ha [1] of 0%, an inhibition at 750 g/ha [2] of 0% and an inhibition at 150 g/ha [3] of 45%. The inhibition at 750 g/ha [4] was 0%, the inhibition at 75 g/ha [5] was 42% and the inhibition at 10 µg/mL [6] was 100%. It also gave an inhibition at 75 g/ha [7] of 52%, an inhibition at 300 g/ha [8] of 89% and an inhibition at 750 g/ha [9] of 100%. For the same molecule, the inhibition at 150 g/ha [10] was 87%, the inhibition at 1 µg/mL [11] was 87% and the inhibition at 600 g/ha [12] was 90%. For the same molecule, the inhibition at 750 g/ha [13] was 18%, the inhibition at 750 g/ha [14] was 0% and the inhibition at 750 g/ha [15] was 100%. The inhibition at 300 g/ha [16] was 60%, the inhibition at 600 g/ha [17] was 66% and the inhibition at 750 g/ha [18] was 0%.
With `Cc1cc(-c2cccc(C(F)(F)F)c2)c(Nc2cccc(C(F)(F)F)c2)nn1` the inhibition at 750 g/ha [1] was 0%, the inhibition at 750 g/ha [2] was 0% and the inhibition at 150 g/ha [3] was 37%. The inhibition at 750 g/ha [4] was 8%, the inhibition at 75 g/ha [5] was 32% and the inhibition at 10 µg/mL [6] was 100%. For the same molecule, the inhibition at 75 g/ha [7] was 48%, the inhibition at 300 g/ha [8] was 79% and the inhibition at 750 g/ha [9] was 96%. For the same molecule, the inhibition at 150 g/ha [10] was 72%, the inhibition at 1 µg/mL [11] was 100% and the inhibition at 600 g/ha [12] was 88%. For the same molecule, the inhibition at 750 g/ha [13] was 0%, the inhibition at 750 g/ha [14] was 0% and the inhibition at 750 g/ha [15] was 95%. For the same molecule, the inhibition at 300 g/ha [16] was 42%, the inhibition at 600 g/ha [17] was 54% and the inhibition at 750 g/ha [18] was 0%.
`CCOC(=O)n1nc(C)cc(-c2cccc(C(F)(F)F)c2)c1=O` gave an inhibition at 600 g/ha [19] of 13%, an inhibition at 600 g/ha [20] of 87% and an inhibition at 10 µg/mL [6] of 100%. For the same molecule, the inhibition at 600 g/ha [12] was 55%, the inhibition at 600 g/ha [21] was 100% and the inhibition at 600 g/ha [22] was 0%. For the same molecule, the inhibition at 600 g/ha [23] was 100%, the inhibition at 600 g/ha [24] was 46% and the inhibition at 600 g/ha [17] was 61%.
In the case of `CCCn1nc(C)cc(-c2cccc(C(F)(F)F)c2)c1=O`, the inhibition at 600 g/ha [19] is reported as 19%, the inhibition at 600 g/ha [20] is reported as 61% and the inhibition at 10 µg/mL [6] is reported as 90%. The inhibition at 600 g/ha [12] was 6%, the inhibition at 600 g/ha [21] was 51% and the inhibition at 600 g/ha [22] was 5%. It also gave an inhibition at 600 g/ha [23] of 100%, an inhibition at 600 g/ha [24] of 82% and an inhibition at 600 g/ha [17] of 28%.
`O=C(Nc1ccc(F)cc1F)c1cccnc1Oc1cccc(C(F)(F)F)c1` [DIFLUFENICAN] showed an inhibition at 750 g/ha [1] of 100%, an inhibition at 750 g/ha [2] of 90% and an inhibition at 150 g/ha [3] of 70%. For the same molecule, the inhibition at 750 g/ha [4] was 67%, the inhibition at 75 g/ha [5] was 41% and the inhibition at 10 µg/mL [6] was 94%. The inhibition at 75 g/ha [7] was 44%, the inhibition at 300 g/ha [8] was 94% and the inhibition at 750 g/ha [9] was 98%. For the same molecule, the inhibition at 150 g/ha [10] was 88%, the inhibition at 1 µg/mL [11] was 90% and the inhibition at 600 g/ha [12] was 98%. For the same molecule, the inhibition at 750 g/ha [13] was 71%, the inhibition at 750 g/ha [14] was 94% and the inhibition at 750 g/ha [15] was 100%. For the same molecule, the inhibition at 300 g/ha [16] was 74%, the inhibition at 600 g/ha [17] was 100% and the inhibition at 750 g/ha [18] was 83%.
